NPY Y2 blocker: antagonists of human neuropeptide Y receptor Y2; P49146; NPY-Y2 expressing cells, antagonist mode; inhibition, % at 2.7 µM; 140,000 tested, 0.99% active; AID 793; in the data active means inhibition above about 17%;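 further: 0% = vehicle with agonist challenge and 100% = reference antagonist with challenge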
NPY2 pot ag: potentiates or activates human NPY-Y2 receptor; cells expressing NPY-Y2, potentiator/agonist read-out; 220,000 tested, 0.45% active; AID 1359; P49146; activation, % at 3.6 µM; in the data active means activation above about 27%;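 further: cells stimulated with NPY near EC25 plus isoproterenol at EC100; 0% = vehicle plus submaximal agonist and 100% = vehicle plus saturating agonist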
NPY1 pot ag: potentiators or agonists of human neuropeptide Y receptor Y1 | AID 1304 | 220,000 tested, 0.37% active | P25929 | activation, % at 3.6 µM | NPY-Y1 expressing cells, potentiator/agonist activation; in the data active means activation above about 33%, passing the limit was not always enough;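 further: cells stimulated with NPY at EC10 then isoproterenol at EC100; 0% = low agonist plus stimulus and 100% = saturating agonist plus stimulus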
Target sequence (P25929 whole entry, looked up): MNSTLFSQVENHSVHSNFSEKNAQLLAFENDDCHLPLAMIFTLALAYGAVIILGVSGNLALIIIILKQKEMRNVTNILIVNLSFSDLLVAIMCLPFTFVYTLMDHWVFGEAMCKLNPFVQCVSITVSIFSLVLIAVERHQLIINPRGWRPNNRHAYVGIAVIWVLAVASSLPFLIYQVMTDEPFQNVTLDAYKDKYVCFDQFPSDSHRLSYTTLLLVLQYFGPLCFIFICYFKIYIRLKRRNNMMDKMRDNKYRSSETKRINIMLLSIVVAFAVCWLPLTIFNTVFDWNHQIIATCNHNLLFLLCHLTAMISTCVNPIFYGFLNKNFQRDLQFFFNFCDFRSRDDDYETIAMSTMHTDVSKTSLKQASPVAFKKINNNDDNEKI
Calpain2 inh: calpain II (pig) inhibition; purified calpain II, fluorogenic peptide substrate, 30 min; inhibition, % at 16 µM; 220,000 tested, 0.37% active; AID 1236;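 active means inhibition above about 50%, limit read from the data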
Tb hexokinase: T. brucei hexokinase 1 inhibition. recombinant TbHK1, G6PDH-coupled NADH A340. inhibition, % at 10 µM. 220,000 tested, 0.11% active;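 active means inhibition of 50% or more in the single-dose primary screen; inactive means inhibition below 50%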
NPY-Y1 antag: blocks the human neuropeptide Y Y1 receptor; P25929; HEK293-CNG Y1 cells, membrane potential fluorescence; NPY at EC95, then isoproterenol; inhibition, % at 3.6 µM; 200,000 tested, 1% active; AID 1040;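 active means inhibition above the campaign mean inhibition of all tested compounds plus 3 SD, cut at about 20% in these data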;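 further: 0% = DMSO wells given NPY plus isoproterenol and 100% = isoproterenol alone without NPY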
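Material: Y1- and CNG-channel-expressing HEK293 cells / Probe or stimulus: NPY 25 nM then isoproterenol 1 µM plus Ro 20-1724 25 µM / Doses: 3.6 µM single dose, DMSO 0.4% / Schedule: compound incubation 1 h at room temperature, readout 45 min post-stimulation / Signal: membrane potential fluorescence / Benchmarks: isoproterenol-only wells as full block versus NPY-plus-isoproterenol wells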
* hit, by the source's call. In the library only some 2.3% were active in any assay of this set; here they are far more common.

Screening COc1ccc(-n2cc(CNCCCN3CCCC3=O)c(-c3ccccc3Cl)n2)cc1 returned NPY2 pot ag -7, NPY1 pot ag -2, Calpain2 inh -18, Tb hexokinase -9 and NPY-Y1 antag 20*.
For CCOc1cc(C(=O)CCC(=O)OCC(=O)NC(=O)NCC(C)C)ccc1O the results were NPY2 pot ag -1, NPY1 pot ag 1, Calpain2 inh 14 and Tb hexokinase -5.
`Cc1ccc(C)c(N(CC(=O)NC2CCCC2)C(=O)c2oc(C(C)(C)C)cc2C)c1` gave NPY Y2 blocker 20*, NPY2 pot ag 0, NPY1 pot ag -3, Calpain2 inh 20, Tb hexokinase 2 and NPY-Y1 antag 27*.
Clc1ccc(NC2=NCCCCC2)cc1 was read as NPY Y2 blocker 1, NPY2 pot ag 10, NPY1 pot ag 7, Calpain2 inh 5, Tb hexokinase 4 and NPY-Y1 antag 46*.
Cc1cccnc1NC(=O)NC(=O)c1ccc(C(C)(C)C)s1 was read as NPY2 pot ag -12, NPY1 pot ag 2, Calpain2 inh -6 and Tb hexokinase -3.
Screening COc1ccc(OC)c(NC(=O)COC(=O)CN(C)S(=O)(=O)c2ccc(C)cc2)c1 returned NPY Y2 blocker -1, NPY2 pot ag 7, NPY1 pot ag 19, Calpain2 inh -8, Tb hexokinase 4 and NPY-Y1 antag -1.
`Cc1cccc(NC(=O)CCC(=O)OCC(=O)c2ccc(Oc3ccc([N+](=O)[O-])cc3)cc2)c1` gave NPY Y2 blocker -1, NPY2 pot ag 47*, NPY1 pot ag 53*, Calpain2 inh 16, Tb hexokinase -2 and NPY-Y1 antag 7.
CCOC(=O)CNC(=O)CSc1nnc(-c2ccco2)n1Cc1ccco1 was read as NPY Y2 blocker -2, NPY2 pot ag -2, NPY1 pot ag 12, Calpain2 inh -15, Tb hexokinase 7 and NPY-Y1 antag 0.
For CCOC(=O)c1cccc(-n2c(-c3ccc(OC)cc3)nc3nc4ccccc4nc32)c1 the results were NPY Y2 blocker 1, NPY2 pot ag -4, NPY1 pot ag -6, Calpain2 inh -352, Tb hexokinase -24 and NPY-Y1 antag 1.
`Cn1c(N)c(C(=O)COC(=O)CCC2CCCC2)c(=O)n(C)c1=O` gave NPY2 pot ag 2, NPY1 pot ag 10, Calpain2 inh 80*, Tb hexokinase -4 and NPY-Y1 antag 3.
Cc1nc(-c2ccc3c(c2)OCCCO3)cs1 was read as NPY2 pot ag -7, NPY1 pot ag -2, Calpain2 inh 0 and Tb hexokinase 8.
For Cc1csc(SCC(=O)N(C)CC(=O)Nc2ccc(F)cc2)n1 the results were NPY2 pot ag -3, NPY1 pot ag -13, Calpain2 inh 24, Tb hexokinase 9 and NPY-Y1 antag 9.
Screening COc1ccc(-n2c(-c3ccc(Br)cc3)c[n+]3c2SC(C)C3)cc1 (configuration not stated) returned NPY2 pot ag 14, NPY1 pot ag 9, Calpain2 inh 18, Tb hexokinase 5 and NPY-Y1 antag -4.
`Nc1n[nH]c(N)c1N=Nc1ccc(F)cc1` gave NPY2 pot ag -5, NPY1 pot ag -5, Calpain2 inh 51*, Tb hexokinase -31 and NPY-Y1 antag 0.
Screening CC(C)(C)CC(=O)Nc1nnc(SCC(=O)Nc2ccccc2F)s1 returned NPY2 pot ag -16, NPY1 pot ag -1, Calpain2 inh 0, Tb hexokinase -4 and NPY-Y1 antag 21*.
`ClCc1ncc(-c2ccc(Cl)cc2)o1` gave NPY2 pot ag -3, NPY1 pot ag -8, Calpain2 inh -13, Tb hexokinase -3 and NPY-Y1 antag 12.
For CCc1cc2c3c(c1)C(C)CC(C)(C)N3C(=O)/C2=C1\SC(=O)NC1=O (configuration not stated) the results were NPY2 pot ag 10, NPY1 pot ag 39, Calpain2 inh 57* and Tb hexokinase -4.
COc1ccc(NC(=S)N(CCCN2CCOCC2)Cc2cn(C)c3ccccc23)cc1 was read as NPY Y2 blocker 2, NPY2 pot ag -4, NPY1 pot ag 15, Calpain2 inh 54*, Tb hexokinase -5 and NPY-Y1 antag 2.
For OC(COc1ccccc1Cl)CN1CCN(CC(O)COc2ccccc2Cl)CC1 (configuration not stated) the results were NPY Y2 blocker 4, NPY2 pot ag 48*, NPY1 pot ag 86*, Calpain2 inh -21, Tb hexokinase -5 and NPY-Y1 antag -14.
For COC(=O)c1c(NC(=O)c2c(-c3ccccc3Cl)noc2C)sc2c1CCC2 the results were NPY Y2 blocker 23*, NPY2 pot ag -32, NPY1 pot ag -25, Calpain2 inh -117, Tb hexokinase -17 and NPY-Y1 antag 37*.
Screening O=C(c1ccc(F)cc1)N(c1ccccn1)C1CCCCC1 returned NPY2 pot ag 1, NPY1 pot ag -7, Calpain2 inh -4, Tb hexokinase -2 and NPY-Y1 antag 4.
For Cc1ncc([N+](=O)[O-])n1CC(=O)N/N=C/c1ccccc1F the results were NPY2 pot ag 6, NPY1 pot ag -31, Calpain2 inh 33, Tb hexokinase 1 and NPY-Y1 antag -1.
Screening S=C1Cc2ccccc2N1 returned NPY2 pot ag -14, NPY1 pot ag 11, Calpain2 inh 55* and Tb hexokinase -6.
Cc1ccc(NC(=O)CSc2nc3ccccc3c(=O)n2CCCN2CCCCC2)cc1C was read as NPY Y2 blocker 34*, NPY2 pot ag -54, NPY1 pot ag -97, Calpain2 inh -10, Tb hexokinase 15 and NPY-Y1 antag 38*.
CCOCCn1c(CN2CCN(C)CC2)nc2c1c(=O)n(C)c(=O)n2C was read as Calpain2 inh -9 and Tb hexokinase -9.
Screening O=C(Cc1ccc([N+](=O)[O-])cc1)Nc1ccc(Cl)cc1 returned NPY2 pot ag -3, NPY1 pot ag 9, Calpain2 inh -72, Tb hexokinase -6 and NPY-Y1 antag -4.
`C[C@]12CCC(=O)C=C1[C@H](O)C[C@@H]1[C@@H]2[C@@H](O)C[C@@]2(C)[C@H]1CC[C@]2(O)C(=O)CO` gave NPY Y2 blocker 0, NPY2 pot ag 101*, NPY1 pot ag 117*, Calpain2 inh 13, Tb hexokinase 4 and NPY-Y1 antag -13.
`N#Cc1cnn(-c2ccccc2)c1NC(=O)CN1CCN(c2ccccc2)CC1` gave NPY2 pot ag 10, NPY1 pot ag 9, Calpain2 inh -16 and Tb hexokinase -5.

From PubChem
